Hits are enriched below; roughly 2% of the tested compounds scored in any of these assays.
NTR1 ag – NTR1 (human) agonism; NTR1-U2OS beta-arrestin-GFP spot imaging, agonist mode; activation, % at 20 µM; 330,000 compounds, 0.17% hits; AID 493036;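 active = activation at or above 40% of the spot to cytoplasm intensity ratio, with at least 20 cells analyzed; inconclusive = wells under 20 cells, flagged as cytotoxic or low count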;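 also: 0% = DMSO without peptide and 100% = 100 nM NTR1 peptide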
Target sequence (P30989 whole entry, looked up): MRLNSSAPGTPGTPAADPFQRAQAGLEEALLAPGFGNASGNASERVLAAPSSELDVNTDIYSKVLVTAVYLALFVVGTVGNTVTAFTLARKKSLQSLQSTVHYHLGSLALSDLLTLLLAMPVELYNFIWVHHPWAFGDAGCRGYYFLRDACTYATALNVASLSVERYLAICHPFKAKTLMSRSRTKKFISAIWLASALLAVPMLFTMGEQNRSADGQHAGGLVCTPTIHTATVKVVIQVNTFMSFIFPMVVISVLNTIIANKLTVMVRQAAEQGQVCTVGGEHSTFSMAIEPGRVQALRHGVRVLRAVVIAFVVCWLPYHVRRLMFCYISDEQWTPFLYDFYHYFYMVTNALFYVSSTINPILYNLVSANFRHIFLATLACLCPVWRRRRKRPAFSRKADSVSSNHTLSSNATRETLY
PKA-R2B act – activates the human PKA-R2B holoenzyme complex | P22694+P31323 | PKA-R2B holoenzyme dissociation, Cy5-IP20 fluorescence polarization; R2B truncated from residue 108, S112A mutant; 0% DMSO only, 100% 113 µM cGMP | 340,000 compounds, 0.079% hits | activation, % at 11.4 µM | AID 504700;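 active = activation above a cutoff set at the mean over all compounds plus 3 SD, cut at about 18% in these data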;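 also: higher means more holoenzyme dissociation and a rise in polarization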
PKA-R1A act – activates the PKA-R1A holoenzyme complex; 340,000 compounds, 0.083% hits; PKA-R1A dissociation, Cy5-IP20 fluorescence polarization; scaled: DMSO 0%, 113 µM cGMP 100%; activation, % at 11.4 µM;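 active = percent activation above the mean of all tested compounds plus 3 SD, cut at about 19% in these data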;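 also: higher means more PKAc released from R1A so a rise in polarization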
dFosB act – enhances mouse delta FosB homodimer DNA binding; P13346; purified delta FosB, TAMRA-CDK5 oligo fluorescence polarization; percent of positive-control signal above neutral wells; activation, % at 25 µM; 340,000 compounds, 0.99% hits; AID 493131;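 active = mean activation above about 17%, with every replicate also reaching it, limit read from the data, passing the limit was not always enough; inconclusive = only one of the two conditions met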
CAL PDZ FP-1 – CAL PDZ (human) peptide binding inhibition; Q9HD26; purified CAL PDZ, TMR-peptide fluorescence polarization, 1 h; inhibition, % at 24.9 µM; 300,000 compounds, 0.92% hits; AID 602252;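 active = mean inhibition of at least 30% with at least half of replicates also reaching 30%; inconclusive = no clear call, values can overlap the other calls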;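 also: 0% = DMSO neutral control and 100% = excess unlabeled competitor peptide PRC23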
CAL PDZ FP-2 – blocks peptide binding to human CAL PDZ domain | Q9HD26 | purified CAL PDZ, TMR-peptide fluorescence polarization, 1 h | inhibition, % at 20 µM | 330,000 compounds, 0.02% hits | AID 504414;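 active = highest replicate inhibition of at least 40%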;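 also: plate controls were DMSO neutral control wells for no effect and unlabeled competitor peptide control wells for full effect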
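material = purified tagged CAL PDZ domain construct (CerCALP) | buffer or medium = sodium phosphate/NaCl buffer pH 7.4 with TCEP, IgG, Thesit | reagent = TMR-labelled reporter peptide T*-PRC34 bound in PDZ groove | incubation = 1 h room-temperature incubation prior to read | measured by = fluorescence polarization (mP) | evaluation = percent inhibition from loss of millipolarization | control set = unlabelled peptide and DMSO controls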
The depositor's hits bear a star; u = inconclusive; x = no result shown.

SMILES | NTR1 ag | PKA-R2B act | PKA-R1A act | dFosB act | CAL PDZ FP-1 | CAL PDZ FP-2
Clc1ccc(/C=C\c2nccc3c2[nH]c2ccccc23)cc1 | x | -7 | 3 | 27* | 1 | -2
NC1=NC(c2cn(-c3ccccc3)nc2-c2cccs2)n2c(nc3ccccc32)N1 (centres undefined) | 4 | -2 | -6 | 37* | -3 | -1
CCC1SC(C)C/C(=N/NC(N)=O)C1C (centres undefined) | -1 | -3 | -3 | -3 | -1 | 1
CCOC(=O)C1Nc2ccc(C(=O)O)cc2C2C=CCC12 (centres undefined) | 1 | 5 | -1 | -6 | 44* | x
COc1ccc2c(C)cc(SCC(=O)Nc3cc(C(N)=O)cc(C(N)=O)c3)nc2c1 | 3 | 2 | 2 | 68* | 22 | -5
Cc1cc(C)c(NC(=O)Cn2cnc3c(oc4ccccc43)c2=O)c(C)c1 | 0 | 1 | -7 | 52* | 1 | 0
COc1ccc(CCNC(=O)c2ccc(Br)cc2)cc1 | x | -3 | -8 | 7 | 42* | x
COc1ccc(/C=C2\Sc3ccc(C(=O)NCC4CCCO4)cc3N(C)C2=O)cc1 (centres undefined) | 0 | 12 | 2 | -8 | 4 | -1
CCN1CCN(Cc2ccc(NC(=O)c3cc(NC(=O)C4=NN(c5ccccc5)C(=O)C4)cc(OC)c3)cc2C(F)(F)F)CC1 | 1 | -3 | -13 | 60* | -3 | 0
CC1CN(C(=O)c2ccc(CNS(=O)(=O)c3cccc(Cl)c3)cc2)CC(C)O1 (centres undefined) | 1 | 4 | -4 | -5 | -1 | -3
COc1ccc([N+](=O)[O-])cc1NC(=S)NC(C)=O | 0 | 2 | -17 | 5 | -4 | -6
Cc1ccc(OC(C)C(=O)N2CCc3ccccc32)c([N+](=O)[O-])n1 (centres undefined) | x | -9 | -7 | x | x | x
COc1ccc(CNC(=O)/C=C/c2cc3c(cc2Br)OCO3)cc1 | 1 | -3 | -4 | 6 | x | 0
CC(C)(C)N(Cc1nc(-c2ccccc2)no1)C(=O)c1ccc2c(c1)OCO2 | 0 | -6 | 2 | -9 | 65* | -1
COc1ccc(NC(=O)c2ccc3c(=O)n(-c4ccc(OC)cc4OC)c(=S)[nH]c3c2)c(OC)c1 | 1 | -2 | -2 | 1 | -9 | -3
Cc1ccnc(N/C=C(/NC(=O)c2ccccc2)C(=O)N/N=C\c2ccc(Cl)cc2)n1 | 1 | 4 | -4 | 19* | -4 | -5
O=C(Nc1cc2c(cc1[N+](=O)[O-])OCCO2)c1cccnc1 | 0 | x | x | x | x | x
CCn1c(SCC(=O)Nc2nccs2)nnc1-c1cc2cccc(OC)c2o1 | -1 | -2 | -1 | 1 | -1 | -1
CC1CCC2(CC1)NC(=O)N(NC(=O)c1cccc(N(C)C)c1)C2=O (centres undefined) | -2 | 7 | 2 | -9 | x | -1
Cc1ccc(C(C[N+](=O)[O-])n2nc(C)cc2C)cc1 (centres undefined) | 51* | 0 | -9 | 1 | -4 | -2
O=C(Nc1ccccc1)Nc1nnc(Cc2ccccc2F)s1 | 2 | 6 | 6 | 16 | -1 | 1
Oc1ccc(C=NN=Cc2ccco2)c(O)c1 | x | -2 | 3 | -4 | -5 | 0
c1cnc(N2CCN(c3nc4ccccc4n4cnnc34)CC2)nc1 | 8 | -3 | 7 | 1 | x | -2
CN(C)CC(=O)c1c(N)n(Cc2ccccc2)c(=O)n(C)c1=O | 1 | 1 | 3 | 4 | 82* | -2
COC(=O)[C@H](Cc1ccccc1)NC(=O)NC(C)CCc1ccccc1 (some centres undefined) | 1 | 3 | 2 | -6 | 42* | x
SMILES | NTR1 ag | PKA-R2B act | PKA-R1A act | dFosB act | CAL PDZ FP-1 | CAL PDZ FP-2
COc1cc(OC)cc(C(=O)N=c2sc3ccccc3n2C)c1 | 4 | -8 | -12 | -18 | x | -2
CN(C)C(CNC(=O)c1cc(S(=O)(=O)N2CCOCC2)ccc1Cl)c1cccs1 (centres undefined) | x | -4 | -4 | 1 | -8 | -2
CCNC(=S)NNC(=O)c1ccncc1 | 2 | -9 | -7 | -10 | 68* | 0
COc1cccc(/C=N/n2c(N)c(S(=O)(=O)c3cccs3)c3nc4ccccc4nc32)c1 | 2 | -1 | -2 | 0 | 1 | -1
Cc1ccc(-n2nnnc2SCC(=O)NC2CCS(=O)(=O)C2)c(C)c1 (centres undefined) | 0 | -10 | -1 | 1 | -5 | -1
CCCN(CC(=O)Nc1ccccc1C)C(=O)c1sc2ccccc2c1Cl | 1 | 2 | 4 | -1 | 61* | 0
CCOc1cc2c(C#N)c(N3CCNCC3)nc(N)c2c(N)n1 | 0 | 0 | 6 | 13 | 70* | 0
CC(C)CCNc1nc(-c2ccco2)c2c(c1C#N)CCCC2 | 8 | -5 | 12 | -11 | -1 | -1
O=C(Nc1ccc(Br)c(Cl)c1)c1ccco1 | 0 | -12 | -13 | -13 | 46* | x
CCOc1ccc(C(=O)/C=C/c2cn(CN3CCN(C)CC3)c3ccccc23)cc1 | 49* | -4 | 0 | 1 | -1 | 0
O=C(Cc1ccccc1F)Nc1cccc(S(=O)(=O)N2CCCCC2)c1 | x | -3 | -2 | x | x | x
CCC(CO)NCc1ccc(Br)cc1 (centres undefined) | 0 | -11 | -6 | 5 | 0 | -3
O=C(Nc1cccc(F)c1)c1ccco1 | -1 | -2 | -4 | -1 | 1 | 54*
CC(=O)c1ccc(NC(=O)c2noc3c2CCC3)cc1 | -1 | -7 | -5 | -10 | 68* | x
NC(=S)NN=CCn1cc([N+](=O)[O-])c(=O)[nH]c1=O | x | 2 | -8 | -7 | -2 | 1
COc1cc(/C=N/Nc2ccc(Cl)c(C(=O)O)c2)ccc1OC(=O)c1ccccc1F | -1 | 5 | -6 | 0 | 42* | -1
Cn1c(=O)oc2cc(S(=O)(=O)N3CCC(C(=O)NCc4ccccc4Cl)CC3)ccc21 | 3 | -1 | 3 | 3 | 50* | 7
CN(C)c1ccc(N=Nc2nc3ccccc3n2C)cc1 | 4 | 8 | -7 | 21* | 5 | 3
Clc1ccc(OCCOCCN2CCCCC2)c(Br)c1 | -1 | 7 | 19* | -1 | -2 | -2
Cc1c(NC(=O)CN2C(=O)c3ccc([N+](=O)[O-])cc3C2=O)c(=O)n(-c2ccccc2)n1C | 0 | -7 | -16 | -4 | 55* | -1
Cc1ccnc2nc(C(=O)OCC(=O)NCc3cccc(Cl)c3)nn12 | 4 | 8 | 7 | -7 | -4 | -1
CCOC(=O)C1(CCCc2ccccc2)CCN(Cc2cnn(C)c2)CC1 | 2 | -9 | -7 | -5 | 75* | 0

From PubChem
